We go through 6 compounds from ChEMBL document CHEMBL3865807, “Syntheses and photodynamic activity of some glucose-conjugated BODIPY dyes” (Eur J Med Chem, 2016).

Data set [1] in a line: Drug uptake in cytoplasm of human A549 cells at 1 uM after 0.25 to 3 hrs by Hoechst 33342 staining based fluorescence microscopy. Type of data set: ADME, cell-based. Particulars: a549, 1 µM. A digest of the protocol:
(§1)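 A549 cells on coverslips loaded with dyes (1 µM) for 0.25, 0.5, 1, 2 or 3 h at 37 °C, washed, counterstained with Hoechst 33342 (10 µM), mounted in 70% glycerol; red dye and blue nuclear fluorescence imaged by fluorescence microscopy (40×) and overlaid.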

Data set [2] is described as follows: Drug uptake in human A549 cells assessed as mean fluorescence intensity at 2.5 uM after 16 hrs by flow cytometry (reference value: 2.4 +/- 1.1). Type of data set: ADME, cell-based. The note with it: a549, 16 h.
Data set [3] has as its system A549. Briefly: Photocytotoxicity against human A549 cells assessed as decrease in cell viability at 500 to 5000 nM preincubated for 1 hr followed by 0.77 mW/cm2 white light irradiation measured after 24 hrs by MTT assay. Type of data set: functional, cell-based. Particulars: TDE = time-dependent effect. Summed up:
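A549 cells (1×10^4/well), plated overnight, given compound for 1 h in serum-free medium, washed twice with PBS, irradiated 0.5, 1, 2 or 4 h at 0.77 mW/cm² (37 °C, 5% CO₂), then 24 h in regular medium; MTT 0.5 mg/mL for 6 h, formazan dissolved in 0.01 N HCl/10% SDS, A550.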

A short description of data set [4]: Cytotoxicity against human A549 cells assessed as decrease in cell viability up to 200 uM after 48 hrs under dark condition by MTT assay. Type of data set: toxicity, cell-based. Particulars: a549, 48 h. Summed up:
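Dark toxicity: A549 cells treated as in the MTT protocol (1 h compound exposure, serum-free medium, washed) with no light, then assessed at 48 h by MTT (0.5 mg/mL, 6 h, formazan in HCl/SDS, A550).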

A short description of data set [5]: Drug uptake in human A549 cells assessed as mean fluorescence intensity at 2.5 uM after 24 hrs by flow cytometry (reference value: 2.4 +/- 1.1). The note with it: a549, 24 h. Type of data set: ADME, cell-based.
The nature of data set [6]: Photocytotoxicity against human A549 cells assessed as decrease in cell viability preincubated for 1 hr followed by 0.77 mW/cm2 white light irradiation for 80 mins measured after 24 hrs by MTT assay. The class given is functional, cell-based. The note with it: A549, light or radiation study. Summed up:
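IC50 from MTT: A549 cells (1×10^4/well) given graded compound concentrations 1 h in serum-free DMEM (vehicle ≤0.1% DMSO), washed, photo-exposed 80 min at 0.77 mW/cm², regular medium 24 h; MTT 0.5 mg/mL 6 h, A550; viability relative to vehicle control; four replicates, three experiments, mean ± SEM.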

Data set [7] is described as follows: Drug uptake in human A549 cells assessed as mean fluorescence intensity at 2.5 uM after 8 hrs by flow cytometry (reference value: 2.4 +/- 1.1). The class given is ADME, cell-based. Particulars: a549, 8 h.
Data set [8] is described as follows: Drug uptake in human A549 cells assessed as mean fluorescence intensity at 2.5 uM after 4 hrs by flow cytometry (reference value: 2.4 +/- 1.1). Type of data set: ADME, cell-based. Particulars: a549, 4 h.
A short description of data set [9]: Drug uptake in human A549 cells assessed as mean fluorescence intensity at 2.5 uM after 2 hrs by flow cytometry (reference value: 2.4 +/- 1.1). Type of data set: ADME, cell-based. The note with it: a549, 2 h.
The subject of data set [10] is A549. Briefly: Photocytotoxicity against human A549 cells assessed as necrosis at 2.5 uM preincubated for 1 hr followed by 0.77 mW/cm2 white light irradiation for 80 mins measured after 2 hrs by trypan blue staining based phase contrast microscopy. Type of data set: functional, cell-based. A digest of the protocol: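 Cells (1×10^5/well) on coverslips treated 1 h with dye (2.5 µM) or 0.1% DMSO, irradiated 80 min, serum added, 2 h later washed, stained with 0.1% trypan blue in PBS for 5 min, then viewed by phase-contrast microscopy at 40×.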

A short description of data set [11]: Drug uptake in human A549 cells at 1 uM after 0.25 to 3 hrs by Hoechst 33342 staining based fluorescence microscopy. Type of data set: ADME, cell-based. Particulars: a549, 1 µM. Summed up:
as §1

The species named for data set [12] is Bos taurus. Briefly: Binding affinity to calf thymus duplex DNA assessed as decrease in intensities of maximum absorption at 20 uM by spectrophotometric titration analysis.
The species named for data set [13] is Bos taurus. Briefly: Binding affinity to calf thymus duplex DNA by UV-visible spectra analysis.
Data set [14] is filed under the species Bos taurus. Briefly: Binding affinity to calf thymus duplex DNA assessed as decrease in intensities of maximum absorption at 20 uM by spectrophotometric titration analysis.

Calls of active or inactive are those of the source. The calls are words filed in the database; no cut-off is given here. Bounds are passed on as bounds.

Take `CCC1=C(C)C2=C(C)c3c(C)c(CC)c(C)n3[B-](F)(F)[N+]2=C1/C=C/c1ccc(O)cc1`: in data set [1], the Drug uptake entry is listed as “Active”. Moreover, the Flu intensity was found to be 40.9 in [2]; 38.4 in data set [5]; 43.9 in [7]; 53.7 in data set [8]; 88 in [9]. Moreover, the Activity entry in the data set with A549 [3] is “Tde”; in [4], “Non-Toxic”. The 50% inhibitory concentration (IC50) in [6] is 6.5 µM.

For `CCC1=C(C)C2=C(c3ccc(O)cc3)c3c(C)c(CC)c(C)n3[B-](F)(F)[N+]2=C1C`, the Drug uptake result in [1] was “Active”. In addition, the Activity result is “Tde” in the data set on A549 [3] and “Non-Toxic” in data set [4]. The result in the data set with A549 [10] was Active. The concentration for half-maximal inhibition (IC50) in [6] amounted to 2.1 µM.

On to `CCC1=C(C)C2=C(c3ccccc3)c3c(C)c(CC)c(C)n3[B-](F)(F)[N+]2=C1/C=C/c1ccc(O)cc1`, for which, in [1], the Drug uptake result is “Active”. Moreover, the Activity result is “Tde” with A549 [3] and “Non-Toxic” in data set [4]. The IC50 in data set [6] came out at 6.4 µM.

As for `CCC1=C(C)C2=C(c3ccccc3)c3c(C)c(CC)c(C)n3[B-](F)(F)[N+]2=C1/C=C/c1ccc(O[C@H]2O[C@H](CO)[C@@H](O)[C@H](O)[C@H]2O)cc1`, in data set [1], the Drug uptake entry is on record as “Active”. Further, the results for the Activity result (in the data set with A549 [3]; in data set [4]) were “Tde” and “Non-Toxic”, respectively. Moreover, the IC50 in data set [6] is 2.5 µM.

For the compound `CCC1=C(C)C2=C(C)c3c(C)c(CC)c(C)n3[B-](F)(F)[N+]2=C1C`, in data set [6], the IC50 is 6.8 µM. Besides, in [11], the Drug uptake result was “Active”.

With `CCC1=C(C)C2=C(c3ccc(O[C@H]4O[C@H](CO)[C@@H](O)[C@H](O)[C@H]4O)cc3)c3c(C)c(CC)c(C)n3[B-](F)(F)[N+]2=C1C`, in data set [1], the Drug uptake result is on record as “Active”. For the same compound, the Activity entry with A549 [3] was “Tde”; in [4], “Non-Toxic”. Besides, the result in the data set listed under Bos taurus [12] and in the data set filed under Bos taurus [14] was Active. The same compound registered a Kb in the data set filed under Bos taurus [13] of 3.4 ×10⁴ /M. Moreover, the IC50 in [6] was > 10 µM.
